Experimental data collected from several papers.
Target: Dual specificity tyrosine-phosphorylation-regulated kinase 1A (DYRK1A, Homo sapiens, UniProt Q13627)

| Structure (SMILES) | read-out | method | tested at | remaining binding [%] |
| --- | --- | --- | --- | --- |
| O=C(Nc1c[nH]nc1C(=O)NC1CCNCC1)c1cc(F)cc(F)c1 | binding | competition with immobilised ligand | 1 µM | 19 |
| CSc1cccnc1N1CCN(Cc2nc3ccccc3[nH]2)CC1 | cell-free assay | competition with immobilised ligand | 1 µM | 79 |
| COC(=O)Nc1nc2ccc(C(=O)c3ccccc3)cc2[nH]1 | cell-free assay | competition with immobilised ligand | 10 µM | 34 |
| Cc1noc([C@H]2C[C@@H](c3ccc(C(F)(F)F)cc3)CN(C(=O)N3CCS(=O)(=O)C3)C2)n1 | cell-free assay | competition with immobilised ligand | 1 µM | 100 |
| O=C(NCCCN1CCOCC1)c1ccc(Nc2nccc(-c3cc4ccccc4s3)n2)cc1 | binding | competition with immobilised ligand | 1 µM | 41 |
| COc1ccc2c(c1)O[C@@H](c1ccc(OC)c(OC)c1)C[C@H]2NC(=O)C1(c2ccc3c(c2)OC(F)(F)O3)CC1 | cell-free assay | competition with immobilised ligand | 1 µM | 80 |
| C=CC(=O)N1CCC(C(=O)NCC(=O)N2CCN(c3nc(-c4cnc(N)nc4C(F)F)nc(N4CCOCC4)n3)CC2)CC1 | binding | competition with immobilised ligand | 1 µM | 94 |
| C[C@@H](c1ccc(-n2cnc3c(N)ncnc32)cc1)N1CCc2nn(C)c(Cc3ccccc3)c2C1=O | binding | competition with immobilised ligand | 0.1 µM | 80 |
| O=C(NCCCN1CCOCC1)c1ccc(Nc2ncc(Cl)c(-c3ccc(Cl)s3)n2)cc1 | binding | competition with immobilised ligand | 1 µM | 0.5 |
| COc1cnc(Nc2cccc(S(N)(=O)=O)c2)nc1N1CCN(c2ccccc2)CC1 | binding | competition with immobilised ligand | 1 µM | 76 |
| Nc1ncc2c(n1)-c1c([nH]c3ccc(C#CC4CC4)cc13)CCCC2 | binding | competition with immobilised ligand | 1 µM | 100 |
| CCOCCn1cc(C(=O)Nc2ccc(-n3nc(-c4cccnc4)cc3C(F)(F)F)cn2)ccc1=O | cell-free assay | competition with immobilised ligand | 1 µM | 77 |
| O=C(c1ccc(Nc2ncc(Cl)c(-c3cc4ccccc4s3)n2)cc1)N1CCC(N2CCCC2)CC1 | binding | competition with immobilised ligand | 1 µM | 11 |
| CN(CCCC(F)(F)F)c1nccc(-c2cnn3ncccc23)n1 | binding |  | 1 µM | 35 |
